Active and inactive are the calls of the source. No cut-off for these calls is given here.
Tests used:
Coagulation factor X [1] = target: T1, Coagulation factor X (Homo sapiens, UniProt P00742); assay: Inhibition of heparin binding to factor 10a using chromogenic substrate incubated for 7 min by absorbance based assay
Rattus norvegicus [2] = assay: Antithrombotic activity in Sprague-Dawley rat model of blood stasis-induced venous thrombosis assessed as inhibition of thrombosis rate at 100 nmol/kg, sc measured after 1 hr relative to control; format: functional
How it was run: (§1)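 Male SD rats given 100 nmol/kg s.c.; at 1 or 3 h, anesthetized with 10% chloral hydrate ([…]). Vena cava loosely ligated, collaterals tied, 2% rabbit thromboplastin given i.v., stasis 20 s later and held 20 min. Thrombus removed, dried 24 h at 50 °C, weighed; inhibition versus saline group; n = 6, mean ± SEM.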

Plasma [3] = assay: Anticoagulant activity in human plasma assessed as prolongation of prothrombin time by measuring concentration required to double PT incubated for 3 mins by coagulometer analysis; format: functional; details: dose 128 µg/ml, 0.05 h
[4] = Half life in Sprague-Dawley rat at 100 nmol/kg, sc; format: ADME; details: in vivo
How it was run: (§2)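 Plasma level read from anti-FXa activity against a standard curve built by spiking pooled rat platelet-poor plasma with graded compound. Noncompartmental analysis; n = 4-6, mean ± SEM.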

Plasma [5] = assay: Anticoagulant activity in human platelet poor plasma assessed as inhibition of thrombin generation incubated for 3 mins by calibrated automated thrombogram analysis; format: functional, cell-free; details: 0.05 h
How it was run: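 Thrombin generation triggered in human platelet-poor plasma by a phospholipid/tissue factor reagent, monitored by calibrated automated thrombogram with readings every 15 s. Total thrombin taken as area under the thrombin-time curve; IC50 from dose-response. Triplicate.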

[6] = AUC (0 to 32 hrs) in Sprague-Dawley rat at 100 nmol/kg, sc measured after 32 hrs; format: ADME, organism-based; parameters: time 32 hrs, dose 100 nmol/kg, route sc; details: in vivo; how it was run: as §2
Rattus norvegicus [7] = assay: Antithrombotic activity in Sprague-Dawley rat model of blood stasis-induced venous thrombosis assessed as inhibition of thrombosis rate at 300 nmol/kg, sc measured after 2 hrs relative to control; format: functional
How it was run: (§3)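 Stasis/thromboplastin vena cava model in male SD rats 2 h after s.c. dosing at 30, 100 or 300 nmol/kg. Thrombus dried 24 h at 50 °C and weighed, then expressed as % of mean thrombus mass in the saline group (100% = no inhibition); n = 8-10, mean ± SEM.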

[8] = Volume of distribution in Sprague-Dawley rat at 100 nmol/kg, sc; format: ADME; details: in vivo; how it was run: as §2
[9] = Cmax in Sprague-Dawley rat at 100 nmol/kg, sc; format: ADME; parameters: dose 100 nmol/kg, route sc; details: in vivo; how it was run: as §2
Rattus norvegicus [10] = assay: Antithrombotic activity in Sprague-Dawley rat model of blood stasis-induced venous thrombosis assessed as inhibition of thrombosis rate at 100 nmol/kg, sc measured after 2 hrs relative to control; format: functional; how it was run: as §3
Coagulation factor X [11] = target: T1, Coagulation factor X; assay: Inhibition of coagulation factor Xa (unknown origin) using chromogenic substrate incubated for 7 min in presence of antithrombin by absorbance based assay
[12] = Tmax in Sprague-Dawley rat at 100 nmol/kg, sc; format: ADME; details: in vivo; how it was run: as §2
Rattus norvegicus [13] = assay: Antithrombotic activity in Sprague-Dawley rat model of blood stasis-induced venous thrombosis assessed as inhibition of thrombosis rate at 100 nmol/kg, sc measured after 3 hrs; format: functional, organism-based; how it was run: as §1
[14] = Clearance in Sprague-Dawley rat at 100 nmol/kg, sc; format: ADME; details: in vivo; how it was run: as §2
Rattus norvegicus [15] = assay: Antithrombotic activity in Sprague-Dawley rat model of blood stasis-induced venous thrombosis assessed as inhibition of thrombosis rate at 30 nmol/kg, sc measured after 2 hrs relative to control; format: functional; how it was run: as §3
Plasma [16] = assay: Anticoagulant activity in human plasma assessed as prolongation of activated partial thromboplastin time by measuring concentration required to double APTT incubated for 3 mins by coagulometer analysis; format: functional; details: 0.05 h
How it was run: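 Standard human plasma (45 µL) plus sample (5 µL), 2 min at 37 °C, then APTT reagent for 3 min, then CaCl2; clotting time read on a coagulometer. Clotting time versus concentration fitted linearly; EC2.0 is the concentration doubling clotting time. Run in duplicate.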

[17] = AUC (0 to infinity) in Sprague-Dawley rat at 100 nmol/kg, sc; format: ADME; parameters: time infinity, dose 100 nmol/kg, route sc; details: in vivo; for AUC(0-inf): Sprague-Dawley, 100 nmol/kg; how it was run: as §2
Plasma [18] = assay: Anticoagulant activity in human plasma assessed as prolongation of thrombin time by measuring concentration required to double TT incubated for 3 mins by coagulometer analysis; format: functional; details: 0.05 h
Mus musculus = assay: Antithrombotic activity in mouse model of tail-bleeding assessed as increase in blood loss at 2000 nmol/kg, sc; format: functional, organism-based
How it was run: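 Mouse tail-cut bleeding: 2000 nmol/kg s.c., tail cut 1.5 h after dosing, blood loss measured in µL; normal saline negative control; n ≥ 6, mean ± SEM, one-way ANOVA.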

Rattus norvegicus [19] = assay: Antithrombotic activity in Sprague-Dawley rat model of blood stasis-induced venous thrombosis assessed as inhibition of thrombosis rate at 100 nmol/kg, sc measured after 1 hr; format: functional, organism-based; how it was run: as §1

T1 sequence (P00742 41-179 limits assumed): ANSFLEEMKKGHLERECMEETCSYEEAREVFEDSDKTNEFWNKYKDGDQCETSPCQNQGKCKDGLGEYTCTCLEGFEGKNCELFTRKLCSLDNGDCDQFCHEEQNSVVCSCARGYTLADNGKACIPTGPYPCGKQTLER
T1 sequence (P00742 235-488 limits assumed): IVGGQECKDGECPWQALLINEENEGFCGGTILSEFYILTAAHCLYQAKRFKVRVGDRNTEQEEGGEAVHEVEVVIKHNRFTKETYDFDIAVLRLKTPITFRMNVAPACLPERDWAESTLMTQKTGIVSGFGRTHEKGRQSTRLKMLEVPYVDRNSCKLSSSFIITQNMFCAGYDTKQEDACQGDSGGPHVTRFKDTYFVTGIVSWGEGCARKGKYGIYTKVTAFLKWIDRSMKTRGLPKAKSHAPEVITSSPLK

IC50 (Coagulation factor X [1]) | half-life [4] | IC50 (Plasma [5]) | AUC(0-t) at 32 h [6] | Vd [8] | Cmax [9] | IC50 (Coagulation factor X [11]) | Tmax [12] | CL/F [14] | AUC(0-inf) [17] | SMILES | inhibition in vivo at 0.1 µmol/kg (Rattus norvegicus [2]) | EC (Plasma [3]) | inhibition in vivo at 0.3 µmol/kg (Rattus norvegicus [7]) | inhibition in vivo at 0.1 µmol/kg (Rattus norvegicus [10]) | inhibition (Rattus norvegicus [13]) | inhibition in vivo at 0.03 µmol/kg (Rattus norvegicus [15]) | EC (Plasma [16]) | 2TT (Plasma [18]) | inhibition (Rattus norvegicus [7]) | inhibition (Rattus norvegicus [10]) | further results
0.788 µM | 6.2 h | 12.5 µM | 14.2 µg·h/mL | 0.131 L/kg | 2.02 µg/mL | 0.108 µM | 1.5 h | 0.021 L/h/kg | 15.5 µg·h/mL | CO[C@H]1O[C@H](COS(=O)(=O)[O-])[C@@H](O[C@@H]2O[C@@H](C(=O)[O-])[C@@H](O[C@H]3O[C@H](COS(=O)(=O)[O-])[C@@H](O[C@@H]4O[C@H](C(=O)[O-])[C@@H](O[C@H]5O[C@H](COS(=O)(=O)[O-])[C@@H](O)[C@H](OC)[C@H]5OS(=O)(=O)[O-])[C@H](OC)[C@H]4O)[C@H](OS(=O)(=O)[O-])[C@H]3OS(=O)(=O)[O-])[C@H](OC)[C@H]2OS(=O)(=O)[O-])[C@H](OS(=O)(=O)[O-])[C@H]1OS(=O)(=O)[O-].[Na+].[Na+].[Na+].[Na+].[Na+].[Na+].[Na+].[Na+].[Na+].[Na+].[Na+] | 56.9% | >128 µg/mL | 89.5% | > 70% | Active | 48.6% | 48.78 µM | >128 µg/mL | – | – | –
1.13 µM | 15.1 h | 14.8 µM | 12.8 µg·h/mL | 0.136 L/kg | 1.14 µg/mL | 0.0888 µM | 2 h | 0.017 L/h/kg | 15.1 µg·h/mL | CO[C@H]1O[C@H](COS(=O)(=O)[O-])[C@@H](O[C@@H]2O[C@@H](C(=O)[O-])[C@@H](O[C@H]3O[C@H](COS(=O)(=O)[O-])[C@@H](O[C@@H]4O[C@H](C(=O)[O-])[C@@H](O[C@H]5O[C@H](COS(=O)(=O)[O-])[C@@H](OC)[C@H](OS(=O)(=O)[O-])[C@H]5OS(=O)(=O)[O-])[C@H](OC)[C@H]4OC(C)=O)[C@H](OS(=O)(=O)[O-])[C@H]3OS(=O)(=O)[O-])[C@H](OC)[C@H]2OS(=O)(=O)[O-])[C@H](OS(=O)(=O)[O-])[C@H]1OS(=O)(=O)[O-].[Na+].[Na+].[Na+].[Na+].[Na+].[Na+].[Na+].[Na+].[Na+].[Na+].[Na+].[Na+] | – | >128 µg/mL | – | – | Active | 33.2% | 32.47 µM | >128 µg/mL | Active | Active | Activity (Mus musculus): Active
0.725 µM | 6.1 h | 12.2 µM | 17.6 µg·h/mL | 0.058 L/kg | 2.04 µg/mL | 0.141 µM | 2 h | – | – | CO[C@H]1O[C@H](COS(=O)(=O)[O-])[C@@H](O[C@@H]2O[C@@H](C(=O)[O-])[C@@H](O[C@H]3O[C@H](COS(=O)(=O)[O-])[C@@H](O[C@@H]4O[C@H](C(=O)[O-])[C@@H](O[C@H]5O[C@H](COS(=O)(=O)[O-])[C@@H](O)[C@H](O)[C@H]5OS(=O)(=O)[O-])[C@H](OC)[C@H]4O)[C@H](OS(=O)(=O)[O-])[C@H]3OS(=O)(=O)[O-])[C@H](OC)[C@H]2OS(=O)(=O)[O-])[C@H](OS(=O)(=O)[O-])[C@H]1OS(=O)(=O)[O-].[Na+].[Na+].[Na+].[Na+].[Na+].[Na+].[Na+].[Na+].[Na+].[Na+].[Na+] | 77.8% | >128 µg/mL | 93.1% | > 70% | – | < 15% | 40.83 µM | >128 µg/mL | – | – | AUC [17]: 19.0532 µg·h/mL
0.779 µM | 4.8 h | 12.4 µM | 6.35 µg·h/mL | 0.183 L/kg | 1.25 µg/mL | 0.0947 µM | 1 h | 0.038 L/h/kg | 6.75 µg·h/mL | CO[C@H]1O[C@H](COS(=O)(=O)[O-])[C@@H](O[C@@H]2O[C@@H](C(=O)[O-])[C@@H](O[C@H]3O[C@H](COS(=O)(=O)[O-])[C@@H](O[C@@H]4O[C@H](C(=O)[O-])[C@@H](O[C@H]5O[C@H](COS(=O)(=O)[O-])[C@@H](O)[C@H](OS(=O)(=O)[O-])[C@H]5OS(=O)(=O)[O-])[C@H](OC)[C@H]4O)[C@H](OS(=O)(=O)[O-])[C@H]3OS(=O)(=O)[O-])[C@H](OC)[C@H]2OS(=O)(=O)[O-])[C@H](OS(=O)(=O)[O-])[C@H]1OS(=O)(=O)[O-].[Na+].[Na+].[Na+].[Na+].[Na+].[Na+].[Na+].[Na+].[Na+].[Na+].[Na+].[Na+] | – | >128 µg/mL | – | – | – | 39.5% | 33.05 µM | >128 µg/mL | Active | Active | inhibition (Rattus norvegicus [19]): Active
1.91 µM | 1.2 h | 14.5 µM | 1.07 µg·h/mL | 0.097 L/kg | 0.519 µg/mL | 0.0996 µM | 0.6 h | 0.239 L/h/kg | 1.12 µg·h/mL | CO[C@H]1O[C@H](COS(=O)(=O)[O-])[C@@H](O[C@@H]2O[C@@H](C(=O)[O-])[C@@H](O[C@H]3O[C@H](COS(=O)(=O)[O-])[C@@H](O[C@@H]4O[C@H](C(=O)[O-])[C@@H](O[C@H]5O[C@H](COS(=O)(=O)[O-])[C@@H](O)[C@H](O)[C@H]5NS(=O)(=O)[O-])[C@H](O)[C@H]4O)[C@H](OS(=O)(=O)[O-])[C@H]3NS(=O)(=O)[O-])[C@H](O)[C@H]2OS(=O)(=O)[O-])[C@H](O)[C@H]1NS(=O)(=O)[O-].[Na+].[Na+].[Na+].[Na+].[Na+].[Na+].[Na+].[Na+].[Na+].[Na+] [FONDAPARINUX SODIUM] | 55.7% | >128 µg/mL | 59.3% | – | – | < 15% | 51.2 µM | >128 µg/mL | – | Active | inhibition (Rattus norvegicus [19]): Active

From ChEMBL document CHEMBL5154796, “Chemical synthesis and pharmacological properties of heparin pentasaccharide analogues” (Eur J Med Chem, 2022)
